Reference: ChEMBL document CHEMBL2177043, “HIV-1 X4 activities of polycationic "viologen" based dendrimers by interaction with the chemokine receptor CXCR4: study of structure-activity relationship” (J Med Chem, 2012)
Activity calls are given as the source filed them. No cut-off for these calls is given here.

How the values were obtained:
[1] = Cytotoxicity against human MT4 cells by MTT assay; type: cell-based
[2] = test system: Human immunodeficiency virus 1; assay: Antiviral activity against X4 HIV1 NL4.3 infected in human MT4 cells assessed as inhibition of viral replication pre-incubated for 30 mins […]; type: functional, organism-based; conditions: Human immunodeficiency virus 1, NL4.3, MT4
[3] = molecular target: T1, C-X-C chemokine receptor type 4 (Homo sapiens, UniProt P61073); assay: Inhibition of anti-CXCR4 mAbs clone 1D9 binding to CXCR4 in human SUPT1 cells incubated for 30 mins by FACS
T1 sequence (P61073 whole entry): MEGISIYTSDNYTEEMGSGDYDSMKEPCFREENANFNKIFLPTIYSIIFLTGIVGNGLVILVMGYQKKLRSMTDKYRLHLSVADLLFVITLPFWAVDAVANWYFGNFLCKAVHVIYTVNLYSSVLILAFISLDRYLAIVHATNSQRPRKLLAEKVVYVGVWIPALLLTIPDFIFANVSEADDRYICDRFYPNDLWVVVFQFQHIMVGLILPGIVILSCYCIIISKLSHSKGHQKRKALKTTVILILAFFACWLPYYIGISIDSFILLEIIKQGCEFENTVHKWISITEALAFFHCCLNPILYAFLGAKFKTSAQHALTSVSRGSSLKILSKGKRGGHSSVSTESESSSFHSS

[4] = test system: Human immunodeficiency virus 1; assay: Antiviral activity against X4 HIV1 NL4.3 infected in human PBMC assessed as inhibition of viral replication pre-incubated for 30 mins measured 5 days post infection by MTT assay; type: functional, organism-based; conditions: Human immunodeficiency virus 1, NL4.3
Method in brief: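 Human PBMC infected with HIV-1 NL4.3. IC₅₀ is the concentration inhibiting viral replication by 50%, averaged over two independent experiments. Cytotoxicity (CC₅₀, 50% loss of PBMC viability) evaluated in the same assay.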

[5] = molecular target: T2, C-C chemokine receptor type 5 (Homo sapiens, UniProt P51681); assay: Antagonist activity against CCR5 expressed in U87.CD4.CCR5 cells assessed as inhibition of CCL3L1-induced calcium signaling incubated for 10 mins by FLIPR; type: functional, cell-based
T2 sequence (P51681 whole entry, looked up): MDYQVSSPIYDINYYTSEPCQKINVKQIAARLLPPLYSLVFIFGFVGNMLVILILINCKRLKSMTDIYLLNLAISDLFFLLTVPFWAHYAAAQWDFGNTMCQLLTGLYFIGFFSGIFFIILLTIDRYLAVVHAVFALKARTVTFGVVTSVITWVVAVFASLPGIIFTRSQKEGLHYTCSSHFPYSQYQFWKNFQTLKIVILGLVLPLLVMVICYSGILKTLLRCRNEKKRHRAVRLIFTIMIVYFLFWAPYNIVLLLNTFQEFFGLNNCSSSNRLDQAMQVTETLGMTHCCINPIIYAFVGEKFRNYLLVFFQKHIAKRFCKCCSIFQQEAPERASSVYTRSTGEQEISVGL
Method in brief: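 U87.CD4.CCR5 cells seeded at 2 × 10⁴/well on 0.2% gelatin the day before, loaded with 4 μM Fluo-3 AM for 45 min at 37 °C, washed, then preincubated with compounds at varied concentrations in assay buffer for 10 min at 37 °C. Stimulated with 10 ng/mL LD78β (CCL3L1); Ca²⁺ flux recorded by FLIPR.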

[6] = molecular target: T1, C-X-C chemokine receptor type 4; assay: Antagonist activity against CXCR4 expressed in U87.CD.CXCR4 cells assessed as inhibition of CXCL12-induced calcium signaling incubated for 10 mins by FLIPR; type: functional, cell-based
Method in brief: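 U87.CD4.CXCR4 cells seeded at 2 × 10⁴/well on 0.2% gelatin the day before, loaded with 4 μM Fluo-3 AM for 45 min at 37 °C, washed, then preincubated with compounds at varied concentrations in assay buffer for 10 min at 37 °C. Challenged with 25 ng/mL CXCL12; Ca²⁺ flux followed over time by FLIPR.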

[7] = molecular target: T1, C-X-C chemokine receptor type 4; assay: Inhibition of anti-CXCR4 mAbs clone 173 binding to CXCR4 in human SUPT1 cells incubated for 30 mins by FACS
[8] = molecular target: T1, C-X-C chemokine receptor type 4; assay: Agonist activity against CXCR4 expressed in U87.CD.CXCR4 cells assessed as stimulation of calcium signaling incubated for 10 mins by FLIPR; type: functional, cell-based
Method in brief: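 U87.CD4 cells stably carrying CXCR4 or CCR5, trypsinized and seeded at 2 × 10⁴ cells/well on 0.2% gelatin the day before. Loaded with Fluo-3 AM (4 μM, 45 min, 37 °C), washed, then exposed to test agents alone at varied concentrations in assay buffer for 10 min at 37 °C. Cytosolic Ca²⁺ rise monitored over time by FLIPR to detect any agonist-triggered signal.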

[9] = molecular target: T1, C-X-C chemokine receptor type 4; assay: Inhibition of anti-CXCR4 mAbs clone 12G5 binding to CXCR4 in human SUPT1 cells incubated for 30 mins by FACS
[10] = molecular target: T2, C-C chemokine receptor type 5; assay: Antagonist activity against CCR5 expressed in U87.CD4.CCR5 cells assessed as inhibition of CCL3L1-induced calcium signaling incubated for 10 mins by FLIPR
[11] = molecular target: T2, C-C chemokine receptor type 5; assay: Agonist activity against CCR5 expressed in U87.CD4.CCR5 cells assessed as stimulation of calcium signaling incubated for 10 mins by FLIPR
[12] = Cytotoxicity against human PBMC cells by MTT assay; type: cell-based
[13] = molecular target: T1, C-X-C chemokine receptor type 4; assay: Inhibition of CXCL-12'AF647 binding to CXCR4 in human SUPT1 cells incubated for 15 mins by FACS; type: cell-based
Method in brief: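 SupT1 cells (high CXCR4) washed, then incubated 15 min at room temperature with compounds at varied concentrations in HBSS containing 20 mM HEPES and 0.2% BSA, pH 7.4. CXCL12-AF647 added at 25 ng/mL final for 30 min at room temperature. Cells washed, fixed in 1% paraformaldehyde, and read by flow cytometry on FL4.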

| Compound | CC50 [1] [µg/mL] | IC50 [2] [µg/mL] | IC50 [3] [nM] | inhibition [3] | IC50 [4] [µg/mL] | IC50 [5] [nM] | IC50 [6] [nM] | inhibition [6] | IC50 [7] [nM] | inhibition [7] | Activity [8] | IC50 [9] [nM] | inhibition [9] | inhibition [10] | Activity [11] | CC50 [12] [µg/mL] | IC50 [13] [nM] |
| --- | --- | --- | --- | --- | --- | --- | --- | --- | --- | --- | --- | --- | --- | --- | --- | --- | --- |
| CC[n+]1ccc(-c2cc[n+](Cc3cc(C[n+]4ccc(-c5cc[n+](CC)cc5)cc4)cc(-[n+]4ccc(-c5cc[n+](-c6cc(C[n+]7ccc(-c8cc[n+](CC)cc8)cc7)cc(C[n+]7ccc(-c8cc[n+](CC)cc8)cc7)c6)cc5)cc4)c3)cc2)cc1.F[P-](F)(F)(F)(F)F.F[P-](F)(F)(F)(F)F.F[P-](F)(F)(F)(F)F.F[P-](F)(F)(F)(F)F.F[P-](F)(F)(F)(F)F.F[P-](F)(F)(F)(F)F.F[P-](F)(F)(F)(F)F.F[P-](F)(F)(F)(F)F.F[P-](F)(F)(F)(F)F.F[P-](F)(F)(F)(F)F | > 100 | 1.1 | 3360 | Dose-dependent effect | 5.6 | > 39200 | 24000 | Dose-dependent effect | 544 | Dose-dependent effect | inactive | 768 | Dose-dependent effect | Dose-dependent effect | inactive | > 100 | 5800 |
| CC[n+]1ccc(-c2cc[n+](Cc3cc(C[n+]4ccc(-c5cc[n+](CC)cc5)cc4)cc(C[n+]4ccc(-c5cc[n+](Cc6cc(C[n+]7ccc(-c8cc[n+](Cc9cc(C[n+]%10ccc(-c%11cc[n+](CC)cc%11)cc%10)cc(C[n+]%10ccc(-c%11cc[n+](CC)cc%11)cc%10)c9)cc8)cc7)cc(C[n+]7ccc(-c8cc[n+](Cc9cc(C[n+]%10ccc(-c%11cc[n+](CC)cc%11)cc%10)cc(C[n+]%10ccc(-c%11cc[n+](CC)cc%11)cc%10)c9)cc8)cc7)c6)cc5)cc4)c3)cc2)cc1.F[P-](F)(F)(F)(F)F.F[P-](F)(F)(F)(F)F.F[P-](F)(F)(F)(F)F.F[P-](F)(F)(F)(F)F.F[P-](F)(F)(F)(F)F.F[P-](F)(F)(F)(F)F.F[P-](F)(F)(F)(F)F.F[P-](F)(F)(F)(F)F.F[P-](F)(F)(F)(F)F.F[P-](F)(F)(F)(F)F.F[P-](F)(F)(F)(F)F.F[P-](F)(F)(F)(F)F.F[P-](F)(F)(F)(F)F.F[P-](F)(F)(F)(F)F.F[P-](F)(F)(F)(F)F.F[P-](F)(F)(F)(F)F.F[P-](F)(F)(F)(F)F.F[P-](F)(F)(F)(F)F | 11 | 0.8 | 464 | Dose-dependent effect | 0.34 | 4860 | 294 | Dose-dependent effect | 378 | Dose-dependent effect | inactive | 260 | Dose-dependent effect | Dose-dependent effect | inactive | 20 | 309 |
| Cc1cn(CCC[n+]2ccc(-c3cc[n+](Cc4cc(C[n+]5ccc(-c6cc[n+](CCCn7cc(C)c(=O)[nH]c7=O)cc6)cc5)cc(-[n+]5ccc(-c6cc[n+](-c7cc(C[n+]8ccc(-c9cc[n+](CCCn%10cc(C)c(=O)[nH]c%10=O)cc9)cc8)cc(C[n+]8ccc(-c9cc[n+](CCCn%10cc(C)c(=O)[nH]c%10=O)cc9)cc8)c7)cc6)cc5)c4)cc3)cc2)c(=O)[nH]c1=O.F[P-](F)(F)(F)(F)F.F[P-](F)(F)(F)(F)F.F[P-](F)(F)(F)(F)F.F[P-](F)(F)(F)(F)F.F[P-](F)(F)(F)(F)F.F[P-](F)(F)(F)(F)F.F[P-](F)(F)(F)(F)F.F[P-](F)(F)(F)(F)F.F[P-](F)(F)(F)(F)F.F[P-](F)(F)(F)(F)F | > 100 | 2.4 | 3080 | Dose-dependent effect | 4.62 | > 32200 | 21000 | Dose-dependent effect | 660 | Dose-dependent effect | inactive | 724 | Dose-dependent effect | Dose-dependent effect | inactive | > 100 | 3400 |
